Source: ChEMBL document CHEMBL5244249, “Discovery of tofacitinib derivatives as orally active antitumor agents based on the scaffold hybridization strategy” (Eur J Med Chem, 2020)
The source made the active and inactive calls. No cut-off for these calls is given here.

Assays:
HGC-27 = test: Antiproliferative activity against human HGC-27 cells assessed as inhibition of cell growth incubated for 72 hrs by MTT assay; format: functional, cell-based; conditions: HGC-27, 72 h
Procedure, shortened: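 Antiproliferative screen in gastric cancer lines MGC-803, HGC-27 and BGC-823 by MTT assay; IC50 reported as mean ± SD.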

MGC-803 [1] = test: Antitumor activity against human MGC-803 cells xenografted in SCID mouse assessed as decrease in average tumor volume at 12.5 to 25 mg/kg, IG administered for 21 days; format: functional, organism-based; conditions: dose 12.5-25 mg/kg, time 21.0 day
Procedure, shortened: (§1)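 MGC-803 cells implanted subcutaneously on the right side of SCID mice; dosed at 12.5 or 25 mg/kg in 0.5% CMC-Na (vehicle control) for 21 days. Body weight and tumor size recorded periodically; tumors excised and weighed at end. Means ± SD.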

[2] = Activation of MAPK pathway in human MGC-803 cells assessed as change in phosphorylated Erk5 expression at 5 to 10 uM incubated for 24 hrs by Western blot analysis; format: cell-based; conditions: dose 5-10 µM
MGC-803 [3] = test: Induction of apoptosis in human MGC-803 cells assessed as early apoptotic cells at 5 uM incubated for 48 hrs by Annexin V-FITC/PI staining based flow cytometric analysis (reference value: 2.5 %); format: functional
MGC-803 [4] = test: Induction of mitochondrial dysfunction in human MGC-803 cells assessed as increase in green fluorescence intensity at 5 uM incubated for 24 hrs by JC-1 staining based fluorescence microscopic analysis (reference value: 9.9%); format: functional
MGC-803 [5] = test: Cell cycle arrest in human MGC-803 cells assessed as G2/M phase cells at 5 uM incubated for 24 hrs by RNase/PI staining based flow cytometric analysis (reference value: 15.11%); format: functional
MGC-803 [6] = test: Induction of apoptosis in human MGC-803 cells assessed as necrotic cells at 5 uM incubated for 24 hrs by Annexin V-FITC/PI staining based flow cytometric analysis (reference value: 2.0 %); format: functional
MGC-803 [7] = test: Antiproliferative activity against human MGC-803 cells assessed as decrease in cell viability at 10 uM preincubated with SP600125 for 4 hrs followed by compound addition and measured after 24 hrs by MTT assay; format: functional, cell-based
Procedure, shortened: (§2)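 MGC-803 cells pre-incubated 4 h with SB203580 (4 μM) or SP600125 (20 μM), then exposed to 10 μM test compound for 24 h; viability by MTT, expressed as percent of control. Mean ± SD, three independent experiments.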

MGC-803 [8] = test: Induction of apoptosis in human MGC-803 cells assessed as cell debris at 5 to 10 uM incubated for 24 hrs by Hoechst 33342 staining based fluorescence microscopic analysis; format: functional; conditions: dose 5-10 µM
Procedure, shortened: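 MGC-803 cells exposed to 0, 5, 7.5 or 10 μM; cell morphology imaged and nuclear morphology examined by staining. Mean ± SD, three independent experiments.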

MGC-803 [9] = test: Induction of apoptosis in human MGC-803 cells assessed as late apoptotic cells at 7.5 uM incubated for 24 hrs by Annexin V-FITC/PI staining based flow cytometric analysis (reference value: 3.8 %); format: functional
MGC-803 [10] = test: Cell cycle arrest in human MGC-803 cells assessed as G0/G1 phase cells at 7.5 uM incubated for 24 hrs by RNase/PI staining based flow cytometric analysis (reference value: 54.99%); format: functional
MGC-803 [11] = test: Induction of apoptosis in human MGC-803 cells assessed as early apoptotic cells at 10 uM incubated for 48 hrs by Annexin V-FITC/PI staining based flow cytometric analysis (reference value: 2.5 %); format: functional
MGC-803 [12] = test: Induction of apoptosis in human MGC-803 cells assessed as late apoptotic cells at 10 uM incubated for 48 hrs by Annexin V-FITC/PI staining based flow cytometric analysis (reference value: 0.5 %); format: functional
MGC-803 [13] = test: Induction of apoptosis in human MGC-803 cells assessed as early apoptotic cells at 5 uM incubated for 24 hrs by Annexin V-FITC/PI staining based flow cytometric analysis (reference value: 3.9 %); format: functional
[14] = Activation of MAPK pathway in human MGC-803 cells assessed as increase in phosphorylated JNK expression at 5 to 10 uM incubated for 24 hrs by Western blot analysis; format: cell-based; conditions: filed as activator, dose 5-10 µM
[15] = Toxicity in SCID mouse xenografted with human MGC-803 cells assessed as effect on general health at 12.5 to 25 mg/kg, IG administered for 21 days; format: organism-based; conditions: in vivo, po, 504 h, dose 12.5-25 mg/kg, time 21 day
Procedure, shortened: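 SCID mice bearing subcutaneous MGC-803 xenografts (right side) dosed with 12.5 or 25 mg/kg over 21 days, 0.5% CMC-Na vehicle as control; body weight and tumor size monitored periodically; major organs examined histopathologically at end; means ± SD.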

MGC-803 [16] = test: Induction of apoptosis in human MGC-803 cells assessed as total apoptotic cells at 10 uM incubated for 48 hrs by Annexin V-FITC/PI staining based flow cytometric analysis relative to control; format: functional
MGC-803 [17] = test: Induction of apoptosis in human MGC-803 cells assessed as viable cells at 7.5 uM incubated for 24 hrs by Annexin V-FITC/PI staining based flow cytometric analysis (reference value: 90.3 %); format: functional; conditions: read-out: Activity
MGC-803 [18] = test: Cell cycle arrest in human MGC-803 cells assessed as G2/M phase cells at 10 uM incubated for 24 hrs by RNase/PI staining based flow cytometric analysis (reference value: 15.11%); format: functional
MGC-803 [19] = test: Antitumor activity against human MGC-803 cells xenografted in SCID mouse assessed as decrease in average tumor weight at 25 mg/kg, IG administered for 21 days relative to control; format: functional; set-up: scale not given: the % may be the effect or the level left; conditions: time 21 day; procedure, shortened: as §1
[20] = Activation of MAPK pathway in human MGC-803 cells assessed as change in JNK total expression at 5 to 10 uM incubated for 24 hrs by Western blot analysis; format: cell-based; conditions: dose 5-10 µM
MGC-803 [21] = test: Induction of apoptosis in human MGC-803 cells assessed as viable cells at 10 uM incubated for 24 hrs by Annexin V-FITC/PI staining based flow cytometric analysis (reference value: 90.3 %); format: functional; conditions: read-out: Activity
MGC-803 [22] = test: Induction of apoptosis in human MGC-803 cells assessed as early apoptotic cells at 10 uM incubated for 24 hrs by Annexin V-FITC/PI staining based flow cytometric analysis (reference value: 3.9 %); format: functional
MGC-803 [23] = test: Induction of mitochondrial dysfunction in human MGC-803 cells assessed as upregulation of cleaved caspase-7 expression at 5 to 10 uM incubated for 24 hrs by Western blot analysis; format: functional, cell-based; conditions: dose 5-10 µM
Procedure, shortened: (§3)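 Western blot of caspase 9, 3, 7, PARP and γH2A.X in MGC-803 lysates after 24 h exposure to 5, 7.5 or 10 μM; band quantitation; mean ± SD from three independent experiments.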

MGC-803 [24] = test: Induction of apoptosis in human MGC-803 cells assessed as early apoptotic cells at 7.5 uM incubated for 24 hrs by Annexin V-FITC/PI staining based flow cytometric analysis (reference value: 3.9 %); format: functional
MGC-803 [25] = test: Antiproliferative activity against human MGC-803 cells assessed as decrease in cell viability at 10 uM preincubated with SB203580 for 4 hrs followed by compound addition and measured after 24 hrs by MTT assay; format: functional, cell-based; procedure, shortened: as §2
MGC-803 [26] = test: Induction of mitochondrial dysfunction in human MGC-803 cells assessed as upregulation of cleaved caspase-9 expression at 5 to 10 uM incubated for 24 hrs by Western blot analysis; format: functional, cell-based; conditions: dose 5-10 µM; procedure, shortened: as §3

With `Cc1cc(N2CC[C@@H](C)[C@@H](N(C)c3ncnc4[nH]ccc34)C2)n2nc(SCc3ccc(C(F)(F)F)cc3)nc2n1` the IC50 (HGC-27) was 9.54 µM, the Activity (MGC-803 [1]) was “Active” and the Activity [2] was “inactive”. The Activity (MGC-803 [3]) was 8.5%, the Activity (MGC-803 [4]) was 27.7% and the Activity (MGC-803 [5]) was 10.78%. The Activity (MGC-803 [6]) was 4%, the Activity (MGC-803 [7]) was “inactive” and the Activity (MGC-803 [8]) was “Active”. The Activity (MGC-803 [9]) was 15.8%, the Activity (MGC-803 [10]) was 56.42% and the Activity (MGC-803 [11]) was 4.9%. The Activity (MGC-803 [12]) was 77.2%, the Activity (MGC-803 [13]) was 5.5% and the Activity [14] was “Active”. For the same compound, the Activity [15] was “Non-Toxic”, the Activity (MGC-803 [16]) was 82.1% and the viability at 7.5 µM (MGC-803 [17]) was 69.2%. For the same compound, the Activity (MGC-803 [18]) was 12.82%, the Activity (MGC-803 [19]) was 53% and the Activity [20] was “inactive”. The viability at 10 µM (MGC-803 [21]) was 57.1%, the Activity (MGC-803 [22]) was 12.7% and the Activity (MGC-803 [23]) was “Active”. For the same compound, the Activity (MGC-803 [24]) was 11.5%, the Activity (MGC-803 [25]) was “inactive” and the Activity (MGC-803 [26]) was “Active”.
